Experimental findings from ChEMBL document CHEMBL4513216, “Probing the Open Global Health Chemical Diversity Library for Multistage-Active Starting Points for Next-Generation Antimalarials” (ACS Infect Dis, 2020) are described below.

A short description of the data set: Toxicity liver stage against HepG2, at 10uM. The format is cell-based. The arrangement: test concentration 10 uM, cell line HepG2-A16-CD81EGFP. Particulars: human, HepG2-A16-CD81EGFP cells; read-out: INHIBITION
Summed up:
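Uninfected HepG2-A16-CD81EGFP cells, 3 × 10^3 per well, 1536-well, plated on prespotted compound at 10 μM final, parasite-free screening media added to match infected plates; puromycin 10 μM positive, DMSO 0.5% negative; run in parallel with 48 h PbLuc assay at 37 °C, 5% CO2; viability by CellTiter-Glo luminescence, normalized to controls.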
For the molecule `Cc1nn(CC(O)CN2CCc3ccccc3C2)c(=O)c(C#N)c1C` (stereo not given), the cytotoxicity at 10 µM is 8.27%. Under `O[C@@H]1C[C@@H](c2nc(-c3ccccc3)no2)N(CC2CCCCC2)C1` stands -2.74%; under `CS(=O)(=O)N1CCCC12CCCN(C(=O)c1ccc3c(c1)OCO3)C2` (stereo not given), -144%. Take `CC(C)NC(=O)[C@]12COC[C@H]1CN(Cc1cnn(C)c1)C2`: the cytotoxicity at 10 µM worked out at 3.63%. Under `O=c1[nH]c2nc(N3CCSCC3)ncc2c(=O)n1-c1ccc(F)cc1` stands 9.82%; under `O=c1cc2c(nn1CN1CCOCC1)CCC2`, 1.31%. As to `Cn1cnc2c1C(COCC1CC1)CN(Cc1ccsc1)C2` (stereo not given), the cytotoxicity at 10 µM is -5.07%. Under `Cc1ccc(NC(=O)c2cccc(OCc3nnnn3C)c2)nc1` stands 4.4%; under `CC1(C(N)=O)CN(CC2CCC2)CCO1` (stereo not given), 2.04%; under `CNC(=O)c1cc(C)nc(C2(C)CCCN2c2cc(C)ncn2)n1` (stereo not given), 2.15%. `Cc1nccn1CCNC(=O)C1(C)CC(c2ccccc2)=NO1` (stereo not given): the cytotoxicity at 10 µM came out at 8.46%. With `CCc1cc2c(N3CCCC(c4ccn[nH]4)C3)ncnc2s1` (stereo not given) the figure was 15.7%. With `COc1ccc(C(CN2CCN(C)CC2)Nc2ncccn2)cc1` (stereo not given) the figure was 5.54%.

For the molecule `COCCNc1nc(-c2ccc(S(=O)(=O)N3CCCCC3)cc2)cs1`, the cytotoxicity at 10 µM was -42%. For `Cn1cc(CCC(=O)NCc2ccccc2OC(C)(C)C)cn1`, the cytotoxicity at 10 µM worked out at 6.67%. With `COCCN1CC(=O)N(C(C)C)C(C)(C)C1` the figure was 1.31%; with `CC(NCc1cccn1C)c1noc(-c2ccc(Cl)cc2)n1` (stereo not given), 5.07%; with `CCCc1c(C(=O)N2CCN(c3cnccn3)CC2)cnn1C`, 9.77%. Under `O=C(NCc1cc(F)ccc1F)Nc1ccn(CC(F)F)n1` stands -3.06%; under `CC(C)C(NCc1ccc(Cn2cncn2)cc1)c1ccccc1` (stereo not given), 4.1%; under `N#CCCN(CC1CCOC1)Cn1ccc(-c2ccsc2)n1` (stereo not given), -2.68%.

For the molecule `Cc1csc(C(C)(C)NCCNS(C)(=O)=O)n1`, the cytotoxicity at 10 µM is 4.61%. For `COCCn1cc(NC(=O)N(CCC(N)=O)Cc2ccccc2)cn1`, the cytotoxicity at 10 µM is -4.72%. `CS(=O)(=O)NCCNC(=O)c1ccc(OCc2ccccc2)nc1`: the cytotoxicity at 10 µM was determined as 4.43%.

For `COc1ccc2cc(C(=O)NCCc3nc(C)no3)[nH]c2c1`, the cytotoxicity at 10 µM was found to be 9.63%. On to `Cc1cnn(CCC(=O)NS(=O)(=O)N2CCc3ccccc32)c1`, for which the cytotoxicity at 10 µM came out at 4.72%. With `CCc1nccn1C1CCCN(C(=O)CCc2nc(C(C)C)no2)C1` (stereo not given) the figure was 5.93%; with `O=C(Nc1nncs1)N1CCC(c2ccc(O)cc2)CC1`, -7.55%; with `OCCOc1ccc(NCc2cccc3cn[nH]c23)cn1`, -4.13%. Under `Cc1ccc(S(=O)(=O)NCCNC(=O)c2ccoc2)cc1C` stands -3.26%. With `CCC(O)CN1CCN(C(=O)c2cnn(-c3ccccc3F)c2)CC1` (stereo not given), the cytotoxicity at 10 µM is -3.69%. With `COc1ccc(C(=O)N(CCC#N)Cc2ccccn2)cc1` the figure was 13.1%; with `CCC(CC)c1cc(CNC(=O)N2CCCC(c3ncc[nH]3)C2)on1` (stereo not given), -2.02%; with `CC(C)C(O)C(C)(C)CNC(=O)NCc1ccc(-n2cncn2)cc1` (stereo not given), -8.14%. On to `Cn1cc(Br)c(=O)c(NS(=O)(=O)c2ccccc2F)c1`, for which the cytotoxicity at 10 µM is -2.62%.

As for `Cc1nnc2n1CCN(c1nn3cc(C(C)(C)C)nc3s1)C2`, the cytotoxicity at 10 µM was -0.903%.

`CCN(C(=O)COc1nc(C(C)(C)C)no1)C1CC1`: the cytotoxicity at 10 µM came to 3.2%. Under `O=C(NCCCO)Nc1cccc(C[S+]([O-])Cc2ccccc2)c1` (stereo not given) stands -1.06%; under `NC(=O)Cn1ccc(NC(=O)C2(c3cccc(Cl)c3)CC2)n1`, 0.217%; under `CCOc1ccccc1CNC(=O)N(CC)C(C)c1cccnc1` (stereo not given), -3.64%. With `O=C(Nc1cc(Cl)ccc1Cl)NC1CCN(C2CCOC2)CC1` (stereo not given) the figure was 6.8%; with `COC(=O)N1CCCC(C(=O)Nc2nc(C)c(SC)s2)C1` (stereo not given), 11.1%; with `CSC(C)C(=O)N1CCN(CCO)CC1` (stereo not given), -6.69%.

For `COC(=O)C(C)(C)S(=O)(=O)c1ccc(Br)cc1`, the cytotoxicity at 10 µM was found to be 5.25%. With `COCCCOC1CN(C(=O)c2[nH]nc3c2CCCC3)C1` the figure was 8.11%; with `CC(=O)c1cc(C(=O)NC2(c3ccc(Br)cc3)CC2)n(C)c1`, 5.78%; with `Cc1cc(C)c(CNc2cnc3ccccc3n2)c(=O)[nH]1`, 41.8%. With `CC(Cn1ccnc1)NS(=O)(=O)Cc1ccc(F)cc1` (stereo not given) the figure was 5.36%. Take `CN(CCn1cccn1)S(=O)(=O)c1ccc(C#N)cc1`: the cytotoxicity at 10 µM is -4.81%. With `COc1cccc(OCc2nnc3n2N=C(C(C)(C)C)CS3)c1`, the cytotoxicity at 10 µM turned out to be 4.4%. As to `CC(Cn1cccn1)NCc1csc(-c2ccc(F)cc2)n1` (stereo not given), the cytotoxicity at 10 µM was -67.9%. Under `COc1ccccc1OCC(=O)Nc1ncccc1Cl` stands -3.61%; under `Cn1nc2c(cc1=O)CN(CCc1nc3ccccc3c(=O)[nH]1)CC2`, -10.9%; under `O=C(CCN1CCC(C(=O)c2cc(F)ccc2F)CC1)NC1CC1`, -7.74%. Under `Cc1nnc2n1CCN(C(=O)c1cn(-c3ccccc3Cl)nn1)C2` stands -4.55%; under `Cc1nnc([C@@]23CCO[C@@H]2CCN(S(=O)(=O)c2cccnc2)C3)o1`, -103%; under `O=C(c1ccncc1)N1CCc2c(COCC3CC3)cncc2C1`, -78.7%. Under `Cn1cc(-c2cnc(N3CCOCC3)nc2)cc1C(=O)NC1CC1` stands -80.4%.

For the molecule `CCC(CC)NC(=O)c1ccc2nnc(C3CCN(S(C)(=O)=O)C3)n2c1` (stereo not given), the cytotoxicity at 10 µM came to 3.25%. In the case of `CCCC1C=CCN1C(=O)c1cc(COc2ccccc2)[nH]n1` (stereo not given), the cytotoxicity at 10 µM worked out at 9.8%. Under `CN(C)C(C(=O)NCC(F)(F)F)c1cccc(F)c1` (stereo not given) stands -2.49%; under `CC(C)N1CC(C(=O)N2CCN(CCn3cccc3)CC2)CC1=O` (stereo not given), -4.97%. Consider `O=C(CCc1cc2n(n1)CCN(CCCn1cccc1)C2)N1CCCC1`, for which the cytotoxicity at 10 µM was -15.4%. Under `O=C(Cn1cccn1)N1CCc2[nH]nc(-c3ccc4c(c3)OCO4)c2C1` stands -153%. With `O=C(COc1cccc(F)c1)N1C[C@@H](CN2CCCC2)C[C@H](CO)C1`, the cytotoxicity at 10 µM is 3.94%.

Regarding `COCCC1(CO)CCCN(C(=O)CCC(F)(F)F)C1` (stereo not given), the cytotoxicity at 10 µM was -2.86%. With `O=C(O)c1ccc(CNC(=O)C2CCN(Cc3ccco3)CC2)s1`, the cytotoxicity at 10 µM is -0.861%. For `C=C(C)COc1ccc(C(=O)N(C)C(C)c2ccon2)cc1` (stereo not given), the cytotoxicity at 10 µM turned out to be 4.18%.

Regarding `Cn1cc(CN2CC[C@@H]3[C@@H](CCC(=O)N3CCc3ccccc3)C2)cn1`, the cytotoxicity at 10 µM is -1.45%. With `Cn1cc(-c2ccnc(NCC3CCN(Cc4ccccc4)C3)n2)cn1` (stereo not given) the figure was -130%; with `COCC(NC1CCN(CC(C)C)CC1)c1ccnn1C` (stereo not given), 4.22%. For `Cc1ccc(C(C(=O)O)N2CCCN(Cc3ccccn3)CC2)c(F)c1` (stereo not given), the cytotoxicity at 10 µM was -1.62%. In the case of `CN1CCCC2(CCN(S(=O)(=O)c3ccc(-c4cnco4)s3)C2)C1=O` (stereo not given), the cytotoxicity at 10 µM was determined as 5.84%. For `COc1ccc(F)c(F)c1C(=O)N1C[C@@H](CN(C)CCO)[C@@H](CO)C1`, the cytotoxicity at 10 µM was -1.02%. With `CN(C)CCC1CCCCN1Cc1cnn(C)c1C1CC1` (stereo not given) the figure was 2.84%. Consider `Cc1ccc(C)c2c(O)cc(CN3CCNC(=O)C3C)nc12` (stereo not given), for which the cytotoxicity at 10 µM was -1.66%.

With `COc1ccc(NC(=O)Cn2nc(C)c(C)cc2=O)cc1Cl`, the cytotoxicity at 10 µM is -6.47%. With `COc1ccc(NC(=O)Cn2nc(C)c(C)cc2=O)cc1` the figure was 4.2%; with `CS(=O)(=O)N1CCC(Oc2ccc(C(=O)NC3CCOC3)cc2Cl)CC1` (stereo not given), -4.88%; with `Cc1nnc(CNCC2(O)CCCN(Cc3ccc(F)c(F)c3)C2=O)[nH]1` (stereo not given), -6.79%. For the molecule `COc1ccc(CC2(C(=O)O)CCN(c3nc(C)ncc3C)CC2)cc1`, the cytotoxicity at 10 µM was -21.8%. In the case of `CN1CCN(Cc2nc3ccccc3[nH]2)[C@H]2CS(=O)(=O)C[C@H]21`, the cytotoxicity at 10 µM amounted to 20.5%. With `O=C1OC2(CCN(C3CCCOC3)CC2)CN1CCc1ccccc1` (stereo not given), the cytotoxicity at 10 µM is -17.5%. For `Cc1ccc(C#N)c(N2CCC(c3nccn3CCN(C)C)CC2)n1`, the cytotoxicity at 10 µM was -5.47%. As to `CCn1ccnc1CN1CCCN(C(=O)c2csc(C)n2)CC1`, the cytotoxicity at 10 µM was -2.84%. Under `CCOCC(O)CN1CCN(C(=O)c2cc(F)ccc2C)CC1` (stereo not given) stands -6.69%. With `COc1cccc(CNC(=O)N2CCN(Cc3cc(C)on3)CC2)c1` the figure was -1.58%. Turning to `CCc1noc(C(C)N2CCC(C(=O)Nc3cnn(CC)c3)CC2)n1` (stereo not given), the cytotoxicity at 10 µM was 2.21%. With `CN1CCc2c(C#N)c(NCC3CCCO3)n3cnnc3c2C1` (stereo not given), the cytotoxicity at 10 µM stood at 4.48%. For the molecule `CNC(=O)C1(N2CCC[C@H]2C(=O)NC2CCCCC2)CCOCC1`, the cytotoxicity at 10 µM was -1.25%. Under `c1ccc(CN2CC[C@@H]3O[C@@H](COCCN4CCCC4)CC[C@@H]32)nc1` stands -80.6%; under `Cc1ccc(CN2C[C@@H]3COC[C@H](NS(C)(=O)=O)[C@@H]3C2)s1`, 0.354%; under `CC(=O)N1[C@H](Cn2cncn2)C[C@@H]2CN(CC3CC3)CC[C@@H]21`, -3.64%. Under `CCCC(=O)N1CC[C@@H]2[C@H](CC1)N(Cc1cccnc1)CCS2(=O)=O` stands -8.63%. Under `N#Cc1cccc(CN2CCC3(CC2)CC(c2ccncc2)C(=O)N3)c1` (stereo not given) stands 3.44%.
